Assay results: ChEMBL document CHEMBL1131245, “Selective inhibitors of monoamine oxidase (MAO). 5. 1-Substituted phenoxathiin inhibitors containing no nitrogen that inhibit MAO A by binding it to a hydrophobic site” (J Med Chem, 1998)

What was measured:
[1] = target: T1, Amine oxidase [flavin-containing] B (Rattus norvegicus, UniProt P19643); assay: Percentage inhibition of Monoamine oxidase B (MAO-B) at 1 uM concentration
T1 sequence (P19643 whole entry): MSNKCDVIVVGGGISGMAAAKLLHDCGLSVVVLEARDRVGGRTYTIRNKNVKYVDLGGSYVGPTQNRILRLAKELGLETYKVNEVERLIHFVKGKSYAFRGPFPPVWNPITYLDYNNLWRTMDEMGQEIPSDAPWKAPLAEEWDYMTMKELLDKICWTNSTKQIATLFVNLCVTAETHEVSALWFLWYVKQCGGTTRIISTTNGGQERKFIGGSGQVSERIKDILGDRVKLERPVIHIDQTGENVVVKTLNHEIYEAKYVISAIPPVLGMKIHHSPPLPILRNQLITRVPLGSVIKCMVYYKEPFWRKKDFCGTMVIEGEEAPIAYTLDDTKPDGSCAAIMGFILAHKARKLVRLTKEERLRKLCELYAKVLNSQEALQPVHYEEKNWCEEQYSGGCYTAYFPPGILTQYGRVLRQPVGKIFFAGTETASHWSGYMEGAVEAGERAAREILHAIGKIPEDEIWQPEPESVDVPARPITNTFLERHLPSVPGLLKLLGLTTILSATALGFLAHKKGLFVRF
Outline: (§1)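 Radiometric MAO assay with [3H]serotonin and [14C]phenethylamine as substrates. Each inhibitor concentration was run in triplicate, and SEM of percent inhibition was within 5% of means. IC50 was estimated visually from plots of mean percent inhibition against log inhibitor concentration.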

[2] = target: T2, Amine oxidase [flavin-containing] A (Rattus norvegicus, UniProt P21396); assay: The inhibitory concentration against Monoamine oxidase A; outline: as §1
T2 sequence (P21396 whole entry): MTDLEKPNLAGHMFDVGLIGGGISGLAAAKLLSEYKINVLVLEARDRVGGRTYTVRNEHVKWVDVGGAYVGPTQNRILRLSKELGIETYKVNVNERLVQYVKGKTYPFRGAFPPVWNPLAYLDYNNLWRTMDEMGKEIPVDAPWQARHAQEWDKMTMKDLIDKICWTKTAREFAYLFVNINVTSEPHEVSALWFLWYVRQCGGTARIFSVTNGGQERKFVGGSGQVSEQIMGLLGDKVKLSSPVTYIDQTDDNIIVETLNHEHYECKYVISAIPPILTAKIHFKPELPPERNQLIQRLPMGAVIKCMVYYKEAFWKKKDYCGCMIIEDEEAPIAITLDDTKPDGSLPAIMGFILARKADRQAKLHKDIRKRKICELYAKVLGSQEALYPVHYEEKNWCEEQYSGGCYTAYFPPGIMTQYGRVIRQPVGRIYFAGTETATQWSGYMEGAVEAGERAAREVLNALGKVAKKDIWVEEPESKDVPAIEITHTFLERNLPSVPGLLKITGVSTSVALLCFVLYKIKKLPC

[3] = target: T2, Amine oxidase [flavin-containing] A; assay: Percent inhibition against monoamine oxidase A at 1 uM concentration.; outline: as §1
[4] = target: T2, Amine oxidase [flavin-containing] A; assay: In vivo inhibitory activity against Monoamine oxidase A of rat brain; format: functional, organism-based
[5] = target: T2, Amine oxidase [flavin-containing] A; assay: Inhibitory concentration against monoamine oxidase A.; outline: as §1
[6] = target: T1, Amine oxidase [flavin-containing] B; assay: Percentage inhibition of Monoamine oxidase B (MAO-B) activity at 0.1 uM concentration; outline: as §1
[7] = target: T1, Amine oxidase [flavin-containing] B; assay: Compound was evaluated for percent inhibition against Monoamine oxidase B at 10 uM concentration; outline: as §1
[8] = target: T2, Amine oxidase [flavin-containing] A; assay: Compound was evaluated for percent inhibition against Monoamine oxidase A at 10 uM concentration; outline: as §1
[9] = target: T1, Amine oxidase [flavin-containing] B; assay: Compound was evaluated for percent inhibition against Monoamine oxidase B at 0.01 uM concentration; outline: as §1
[10] = target: T1, Amine oxidase [flavin-containing] B; assay: Compound was evaluated for percent inhibition against Monoamine oxidase B at <10 uM concentration; outline: as §1
[11] = target: T1, Amine oxidase [flavin-containing] B; assay: Compound was evaluated for percent inhibition against Monoamine oxidase B; outline: as §1
[12] = target: T1, Amine oxidase [flavin-containing] B; assay: Compound was evaluated for percent inhibition against Monoamine oxidase B at 3 uM concentration; outline: as §1
[13] = target: T1, Amine oxidase [flavin-containing] B; assay: Inhibitory concentration of compound against monoamine oxidase B; outline: as §1

Structure (SMILES)	inhibition at 1 µM [1] [%]	IC50 [2] [nM]	IC50 [5] [nM]	further results
Cc1cccc2c(=O)c3ccccc3sc12	0	1400		
Cc1cccc2c(=O)c3cccc(C)c3sc12	9			inhibition at 1 µM [3]: 8%
CCc1ccc2c(c1)Oc1ccccc1S2	8	300		
CC(=O)Oc1ccc2c(c1)S(=O)(=O)c1ccccc1O2	19	500		
CN(C)CCOc1cccc2c1S(=O)(=O)c1ccccc1O2	0			inhibition at 1 µM [3]: 27%
O=S1(=O)c2ccccc2Oc2cccc(C(O)c3cccc(Cl)c3)c21 (centres undefined)	0			inhibition at 1 µM [3]: 40%
CCc1cccc2c1S(=O)(=O)c1ccccc1O2			70	ED80 [4]: 8 mg/kg; inhibition at 0.1 µM [6]: 0%
O=C(O)Cc1cccc2c1S(=O)(=O)c1ccccc1O2				inhibition at 10 µM [7]: 0%; inhibition at 10 µM [8]: 22%
O=S1(=O)c2ccccc2Oc2cccc(CBr)c21		100		inhibition at 0.1 µM [6]: 0%
Cc1cccc2c1[S+]([O-])c1ccccc1O2 (centres undefined)			1000	inhibition at 10 µM [7]: 0%
CCc1ccc2c(c1)S(=O)(=O)c1ccccc1O2			7	inhibition at 0.01 µM [9]: 0%
Cc1ccc2c(c1)Oc1ccccc1S2.Cc1cccc2c1Sc1ccccc1O2		610		Inhibition [10]: 9%
CCc1cccc2c(=O)c3ccccc3sc12	10	2000		
CC(O)c1cccc2c1S(=O)(=O)c1ccccc1O2 (stereo in doubt; 34)			2500	Inhibition [11]: 0%
CC(O)c1cccc2c1S(=O)(=O)c1ccccc1O2 (stereo in doubt; 35)			250	inhibition at 3 µM [12]: 7%
O=S1(=O)c2ccccc2Oc2cccc(C(O)CO)c21 (stereo in doubt; 44)				IC50 [13]: 30000 nM
O=S1(=O)c2ccccc2Oc2cccc(C(O)CO)c21 (stereo in doubt; 45)			2000	IC50 [13]: 30000 nM
